According to ChEMBL document CHEMBL1147206, “Synthetic cinnamylphenol derivatives as cancer chemopreventive agents” (2007):

Experiments:
[1] = tested on: Raji; assay: Survival of Raji cells at 32 nmol by trypan blue staining method; type: functional, Homo sapiens
Summary of the method: (§1)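 Raji cells (EBV genome-carrying, non-producer) grown to 10⁶ cells/mL, centrifuged, resuspended in RPMI 1640 with 10% FCS, 4 mM n-butyric acid and 32 pmol TPA (20 ng/mL), plus test compound in DMSO (32, 16, 3.2 or 0.32 nmol; 1000–10 mol ratio/TPA). Incubated 37 °C, 48 h; viability counted by hemocytometer with Trypan Blue; ≥60% survival required.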

[2] = tested on: Raji; assay: Survival of Raji cells at 0.32 nmol by trypan blue staining method; type: functional, Homo sapiens; summary of the method: as §1
[3] = tested on: Human gammaherpesvirus 4; assay: TPA-induced EBV early antigen activation in Raji cells at 3.2 nmol relative to control
[4] = tested on: Human gammaherpesvirus 4; assay: TPA-induced EBV early antigen activation in Raji cells at 16 nmol relative to control
[5] = tested on: Human gammaherpesvirus 4; assay: TPA-induced EBV early antigen activation in Raji cells at 32 nmol relative to control
[6] = tested on: Raji; assay: Survival of Raji cells at 16 nmol by trypan blue staining method; type: functional, Homo sapiens; summary of the method: as §1
[7] = tested on: Human gammaherpesvirus 4; assay: TPA-induced EBV early antigen activation in Raji cells at 0.32 nmol relative to control
[8] = tested on: Raji; assay: Survival of Raji cells at 3.2 nmol by trypan blue staining method; type: functional, Homo sapiens; summary of the method: as §1
[9] = species on record: Mus musculus; assay: Inhibition of TPA-induced skin tumor in SENCAR mouse assessed as reduction of skin papilloma at 85 nmol after 20 weeks; type: functional; design: scale not given: the % may be the effect or the level left
[10] = species on record: Mus musculus; assay: Inhibition of TPA-induced skin tumor in SENCAR mouse assessed as reduction of skin papilloma at 85 nmol after 10 weeks; type: functional; design: scale not given: the % may be the effect or the level left

| Compound | Survival [1] [%] | Survival [2] [%] | EBV-EA activation [3] [%] | EBV-EA activation [4] [%] | EBV-EA activation [5] [%] | Survival [6] [%] | EBV-EA activation [7] [%] | Survival [8] [%] | Activity [9] [%] | Activity [10] [%] |
| --- | --- | --- | --- | --- | --- | --- | --- | --- | --- | --- |
| COc1cc(O)ccc1C/C=C/c1ccccc1 | 60 | >80 | 73.2 | 44.7 | 18.1 | >80 | 100 | >80 | – | – |
| COc1cccc(OCC=C(C)C)c1C/C=C/c1ccccc1 | 70 | >80 | 68.9 | 30.8 | 0 | >80 | 92.7 | >80 | – | – |
| COc1cc(/C=C/Cc2ccc(OC)c(OCC=C(C)C)c2O)ccc1OCC=C(C)C | 70 | >80 | 68.6 | 27.5 | 0 | >80 | 89.1 | >80 | 53 | 87 |
| COc1cc(/C=C/Cc2ccc(OC)c(O)c2O)ccc1O | 60 | >80 | 73.2 | 45.5 | 8.7 | >80 | 95.7 | >80 | – | – |
| COc1c(C/C=C/c2ccccc2)cc(C/C=C/c2ccccc2)c(O)c1OC | 60 | >80 | 75.6 | 46.4 | 15.9 | >80 | 100 | >80 | – | – |
| COc1cc(/C=C/Cc2ccc(O)c(O)c2OC)ccc1O | 60 | >80 | 70.2 | 43.7 | 7.5 | >80 | 95.7 | >80 | – | – |
| COc1ccc(C/C=C/c2ccccc2)c(O)c1OC | 60 | >80 | 76.2 | 45.5 | 13.3 | >80 | 100 | >80 | – | – |
| COc1ccc(C/C=C/c2ccccc2)c(O)c1OCC=C(C)C | 70 | >80 | 65.6 | 30.6 | 0 | >80 | 90.8 | >80 | – | – |
| COc1cc(OCC=C(C)C)ccc1C/C=C/c1ccccc1 | 70 | >80 | 65.2 | 29.3 | 0 | >80 | 87.6 | >80 | – | – |
| COc1ccc(C/C=C/c2ccccc2)c(OC)c1O | 60 | >80 | 76.9 | 41.2 | 14.1 | >80 | 100 | >80 | – | – |
| COc1cc(/C=C/Cc2ccc(OC)c(O)c2O)ccc1OC(C)=O | 60 | >80 | 74.6 | 37.6 | 10 | >80 | 100 | >80 | – | – |
| COc1cc(/C=C/Cc2ccc(OC)c(OCC=C(C)C)c2OCC=C(C)C)ccc1OCC=C(C)C | 70 | >80 | 61.5 | 23.6 | 0 | >80 | 83.3 | >80 | – | – |
| COc1ccc(C/C=C/c2ccccc2)c(OCC=C(C)C)c1OCC=C(C)C | 70 | >80 | 62.2 | 24.6 | 0 | >80 | 88.6 | >80 | – | – |
| COc1c(C/C=C/c2ccccc2)ccc(OCC=C(C)C)c1OC | 70 | >80 | 68.2 | 29.8 | 0 | >80 | 91.5 | >80 | – | – |
| COc1c(C/C=C/c2ccccc2)ccc(O)c1O [HYDROXYOBUSTYRENE] | 60 | >80 | 71 | 41.3 | 10.2 | >80 | 100 | >80 | – | – |
